PostGolgi ctrl: growth inhibition of yeast control strain, primary screen, counter-screen for post-Golgi transport modulator project; efflux-deficient yeast background strain, growth absorbance A615, 16 h; inhibition, % at 10 µM; 5% of 98,000 active
Ecoli WT expand: growth inhibitors of wild-type E. coli, primary screen, strain BW25113, expanded library, OD600; growth inhibition, % at 100 µM; OD600 absorbance; AID 710, 2007; 0.15% of 98,000 active;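 active means growth inhibition above about 50% at one test dose, limit read from the data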;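 further: growth measured after 20 h incubation at 37 °C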
PLAP activator: PLAP enzyme activators, biochemical, luminescence, HTS; purified PLAP enzyme, luminescent substrate read-out; active compounds read high; activation fold at 20 µM; 1.2% of 96,000 active; AID 696, 2007; in the data active means activation fold above about 2
Target sequence (P05187 whole entry, looked up): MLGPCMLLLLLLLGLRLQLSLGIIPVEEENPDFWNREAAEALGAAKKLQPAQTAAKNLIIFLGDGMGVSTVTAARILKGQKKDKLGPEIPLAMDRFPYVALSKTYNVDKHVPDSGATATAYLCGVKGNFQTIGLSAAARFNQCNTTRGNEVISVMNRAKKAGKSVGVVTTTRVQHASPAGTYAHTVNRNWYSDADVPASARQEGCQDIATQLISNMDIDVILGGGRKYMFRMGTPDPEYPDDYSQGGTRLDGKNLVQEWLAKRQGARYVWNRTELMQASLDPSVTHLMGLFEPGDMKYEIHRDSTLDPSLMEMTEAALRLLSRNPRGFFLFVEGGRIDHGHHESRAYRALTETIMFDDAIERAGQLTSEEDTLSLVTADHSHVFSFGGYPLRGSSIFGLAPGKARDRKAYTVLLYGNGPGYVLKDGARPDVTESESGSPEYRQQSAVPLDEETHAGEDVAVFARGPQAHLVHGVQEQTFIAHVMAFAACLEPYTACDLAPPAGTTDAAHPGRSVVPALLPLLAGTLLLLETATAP
HePTP inh: inhibitors of human HePTP phosphatase, primary screen, biochemical, absorbance, leukemia target; 0.64% of 110,000 active; recombinant HePTP phosphatase activity, OD absorbance; inhibition, % at 20 µM; AID 521, 2006; Tyrosine-protein phosphatase non-receptor type 7 (Homo sapiens), P35236; in the data active means inhibition above about 50%;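 further: plate controls were vehicle for no effect and reference inhibitor for full effect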
Ecoli tolC: growth inhibitors of E. coli tolC mutant, primary screen, strain BW25113 ΔtolC::kan, 384-well; growth inhibition, % at 10 µM (by protocol); OD615; 2.2% of 65,000 active;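 active means growth inhibition at or above a cutoff equal to the mean over every tested compound plus 3 SD, cut at about 60% in these data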;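 further: growth measured after 20 h incubation at 37 °C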
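Test system: tolC-deleted E. coli BW25113; medium: LB with kanamycin 50 µg/mL; compound: single-point testing at 10 µM; incubation: 20 h compound exposure of bacteria at 37 °C; signal: OD at 615 nm; evaluation: growth inhibition in percent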
PostGolgi yeast: phenotypic screen on post-Golgi transport, primary screen; 0.9% of 98,000 active; inhibition, % at 10 µM; post-Golgi transport phenotypic cell assay;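 further: yeast cells grown in 1536-well plates; yeast grown about 18 h at 30C before absorbance read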
Active calls of the source: *; ! = a repeat was not active. This is a sample that favours compounds with a hit; in the whole collection about 5.5% have one here. Unless noted, no stated cut-off is given here; in the data, active means inhibition above about 30%; inactive means the rest.

Results for COc1ccc(OC)c(NC(=O)c2nnn(Cc3ccc(Br)cc3F)c2N)c1 ?
PostGolgi ctrl: 31*; Ecoli WT expand: 1; PLAP activator: 0.9; HePTP inh: 2; Ecoli tolC: 34; PostGolgi yeast: -13

What do the screens show for `c1cn2c(NC3CCCC3)c(-c3ccc(N4CCOCC4)cc3)nc2cn1`?
PostGolgi ctrl: 4; Ecoli WT expand: -1; PLAP activator: 1.4; HePTP inh: 3; Ecoli tolC: -4; PostGolgi yeast: -1

Results for Cc1ccc(C(=O)Nc2ccccc2C(=O)Nc2nc3ccccc3n2C)cc1 ?
HePTP inh: 7

Results for COc1ccc(-c2[nH]ncc2Oc2ccccc2OC)c(O)c1 ?
PostGolgi ctrl: 19; Ecoli WT expand: 8; PLAP activator: 2.5*; HePTP inh: 3; Ecoli tolC: 99*; PostGolgi yeast: 6

How did Cc1ccc(Nc2nc(-c3c(C)nc4ccccn34)cs2)cc1 do in these assays?
PostGolgi ctrl: 75*; Ecoli WT expand: -1; PLAP activator: 1.6; PostGolgi yeast: -9

Results for COc1ccc2nc(NC(=O)CN(c3ccc(C)cc3)S(=O)(=O)c3c(C)nn(C)c3C)sc2c1 ?
PostGolgi ctrl: 50*; Ecoli WT expand: -8; PLAP activator: 1.5; HePTP inh: 2; Ecoli tolC: 55; PostGolgi yeast: -4

How did CN1C(=O)C(=Cc2cn(CC(=O)Nc3ccccc3)c3ccccc23)C(=O)N(C)C1=O do in these assays?
HePTP inh: -3

Results for O=[N+]([O-])c1ccc(N/N=C\c2cccn2-c2ccccc2)nc1 ?
PostGolgi ctrl: 40*; Ecoli WT expand: -9; PLAP activator: 0.9; PostGolgi yeast: 11

Results for COc1ccc(OCC(=O)Nc2ccc(OC)cc2OC)cc1 ?
HePTP inh: -15

What do the screens show for `Cc1ccc(N=C2NC(=O)/C(=C/c3ccccc3F)S2)cc1`?
HePTP inh: 92*

What do the screens show for `O=C(CN1CCOCCOCCOCC1)Nc1ccccc1`?
PostGolgi ctrl: 1; Ecoli WT expand: 2; PLAP activator: 0.9; PostGolgi yeast: -4

Results for COC(=O)c1c(C)n(-c2ccc(C)cc2)c2ccc(O)cc12 ?
PostGolgi ctrl: 47*; Ecoli WT expand: 0; PLAP activator: 1; PostGolgi yeast: -8

How did COc1cc(CC(=O)NCc2ccccn2)cc(OC)c1OC do in these assays?
PostGolgi ctrl: 9; Ecoli WT expand: -1; PLAP activator: 0.9; PostGolgi yeast: -11

What do the screens show for `OCCCNC(Nc1ccc(Cl)cc1)=C(c1ccccc1)c1ccccc1`?
HePTP inh: -8

How did Cn1c2ccc(F)cc2c2ncn(Cc3ccco3)c(=O)c21 do in these assays?
PostGolgi ctrl: 8; Ecoli WT expand: 5; PLAP activator: 0.9; PostGolgi yeast: 2

Results for Clc1ccc(-c2noc(CCCOc3ccccc3)n2)cc1 ?
PostGolgi ctrl: 8; Ecoli WT expand: -4; PLAP activator: 0.7; PostGolgi yeast: 0

What do the screens show for `O=C(CCN1CCOCC1)Nc1cccc(Br)c1`?
PostGolgi ctrl: 3; Ecoli WT expand: 2; PLAP activator: 0.7; HePTP inh: 11; Ecoli tolC: -5; PostGolgi yeast: 6

Results for COc1cccc(NC(=O)c2ccccc2-c2nc(-c3ccc(Cl)cc3)no2)c1 ?
PostGolgi ctrl: 35*; Ecoli WT expand: -5; PLAP activator: 1.2; HePTP inh: 2; Ecoli tolC: 36; PostGolgi yeast: -7

Results for CCSc1nnc(NC(=O)c2cc(-c3ccc(C)cc3)nc3ccccc23)s1 ?
HePTP inh: 4

What do the screens show for `O=C(COC(=O)Cc1ccc(S(=O)(=O)N2CCCCC2)s1)Nc1ccc2c(c1)OCO2`?
PostGolgi ctrl: 36*; Ecoli WT expand: 0; PLAP activator: 1.3; HePTP inh: 11; Ecoli tolC: 4; PostGolgi yeast: -3

How did COc1ccc(OCC(=O)Nc2ccc(NC(=O)c3ccco3)c(OC)c2)cc1 do in these assays?
HePTP inh: 10

How did Cc1cc(N2CCN(c3ccccc3)CC2)nc(-c2ccccc2)n1 do in these assays?
PostGolgi ctrl: 67*; Ecoli WT expand: -25; PLAP activator: 1.3; HePTP inh: 5; Ecoli tolC: 77*; PostGolgi yeast: -1

Results for Cc1cccc(NC(=O)Cn2cnc3c(cnn3-c3ccc(F)cc3)c2=O)c1C ?
PostGolgi ctrl: 46*; Ecoli WT expand: -4; PLAP activator: 1.1; HePTP inh: -3; Ecoli tolC: 3; PostGolgi yeast: -5

How did COc1ccc(-c2cc(C(F)(F)F)c(C#N)c(SCC(=O)Nc3ccc(C)cc3)n2)cc1 do in these assays?
PostGolgi ctrl: 7; Ecoli WT expand: 3; PLAP activator: 0.9; PostGolgi yeast: 0

What do the screens show for `COC(=O)CSc1nc(N2CCCCC2)c2c(c1C#N)CCCC2`?
PostGolgi ctrl: 38*; Ecoli WT expand: -8; PLAP activator: 0.9; HePTP inh: 5; Ecoli tolC: 64*; PostGolgi yeast: -5

How did COC(=O)c1cccc(NC(=O)NC23CC4CC(CC(C4)C2)C3)c1 do in these assays?
PostGolgi ctrl: 9; Ecoli WT expand: -5; PLAP activator: 0.9; PostGolgi yeast: -7

How did S=c1[nH]nc(C2CCCCC2)n1/N=C/C=C/c1ccccc1 do in these assays?
PostGolgi ctrl: 31*; Ecoli WT expand: 7; PLAP activator: 1.1; PostGolgi yeast: 20

What do the screens show for `c1ccc(-c2nc(NCc3ccco3)c3oc4ccccc4c3n2)cc1`?
PostGolgi ctrl: 34*; Ecoli WT expand: -15; PLAP activator: 1; PostGolgi yeast: 9

How did Cc1ccc(OCC(O)Cn2c(=N)n(Cc3ccccc3)c3ccccc32)cc1 (stereo not given) do in these assays?
PostGolgi ctrl: 5; Ecoli WT expand: 29; PLAP activator: 1.5; PostGolgi yeast: -3

How did COc1ccc(C2C3C(=O)N(c4ccccc4)C(=O)C3ON2c2ccccc2C)cc1 (stereo not given) do in these assays?
HePTP inh: 3

How did CC(C)C1=NN2C(=N)/C(=C/c3ccc(-c4ccc([N+](=O)[O-])cc4)o3)C(=O)N=C2S1 do in these assays?
HePTP inh: 79*

Results for Cc1cccc(NC(=O)C2(c3ccccc3)CC2(Cl)Cl)c1 (stereo not given) ?
PostGolgi ctrl: 35*; Ecoli WT expand: 2; PLAP activator: 1; PostGolgi yeast: 13

How did Cn1c(=O)oc2cc(S(=O)(=O)N3CCCC(C(=O)Nc4ccc5c(c4)OCCO5)C3)ccc21 (stereo not given) do in these assays?
PostGolgi ctrl: 31*; Ecoli WT expand: -12; PLAP activator: 1.2; HePTP inh: -3; Ecoli tolC: 16; PostGolgi yeast: 18

Screening results as filed in PubChem BioAssay.
